High-throughput results as filed in PubChem BioAssay.
Keap1 Nrf2 FP: Keap1-Nrf2 protein-protein interaction inhibitors, primary screen, biochemical, fluorescence polarization, single point. Keap1 Kelch-Nrf2 peptide fluorescence polarization, 1536-well. inhibition, % at 9.4 µM. 340,000 compounds, 0.15% hits. AID 504523, 2011; in the data active = inhibition above about 12%;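 note: human Keap1 Kelch domain with fluorescein labeled Nrf2 9mer peptide probe; higher means more block of Keap1 binding to Nrf2 peptide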
A3A deaminase: APOBEC3A ssDNA deaminase inhibitors, primary screen, selectivity assay for APOBEC3G inhibitor project, biochemical, FAM/TAMRA oligo cleavage fluorescence | DNA dC->dU-editing enzyme APOBEC-3A (Homo sapiens), P31941 | recombinant A3A, FAM/TAMRA ssDNA deamination fluorescence | inhibition, % at 20 µM | 330,000 compounds, 0.41% hits | AID 493011, 2011;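 active = at least 40% inhibition at 20 µM here, with at most 30% in a related deaminase screen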
Target sequence (P31941 whole entry, looked up): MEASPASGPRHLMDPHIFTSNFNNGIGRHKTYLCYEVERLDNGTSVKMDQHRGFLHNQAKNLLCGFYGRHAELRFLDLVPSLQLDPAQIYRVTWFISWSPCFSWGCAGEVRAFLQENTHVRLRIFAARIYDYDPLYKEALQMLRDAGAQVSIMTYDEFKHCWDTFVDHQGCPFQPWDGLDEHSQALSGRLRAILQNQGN
APOBEC3G inh: APOBEC3G DNA deaminase inhibitors, primary screen, biochemical, fluorescence, single-stranded DNA substrate, uHTS | DNA dC->dU-editing enzyme APOBEC-3G (Homo sapiens), Q9HC16 | recombinant A3G, ssDNA deamination FAM/TAMRA fluorescence | inhibition, % at 20 µM | 330,000 compounds, 0.28% hits | AID 493012, 2011;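 active = inhibition of at least 40% at 20 µM, with no more than 30% in the related APOBEC3A deaminase screen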
Target sequence (Q9HC16 whole entry, looked up): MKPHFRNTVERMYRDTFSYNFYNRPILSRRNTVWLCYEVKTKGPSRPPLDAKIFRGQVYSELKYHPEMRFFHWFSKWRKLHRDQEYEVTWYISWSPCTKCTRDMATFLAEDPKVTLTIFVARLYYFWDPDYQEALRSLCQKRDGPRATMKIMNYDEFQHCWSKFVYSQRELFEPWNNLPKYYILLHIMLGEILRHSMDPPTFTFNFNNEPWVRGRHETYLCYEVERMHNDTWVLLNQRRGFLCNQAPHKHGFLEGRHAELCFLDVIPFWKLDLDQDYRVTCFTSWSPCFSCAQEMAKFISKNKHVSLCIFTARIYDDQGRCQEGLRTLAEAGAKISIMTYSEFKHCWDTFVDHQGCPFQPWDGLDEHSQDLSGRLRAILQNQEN
CAL PDZ FP-1: untagged CAL PDZ binding inhibitors, primary screen, biochemical, fluorescence polarization, HTS | AID 602252, 2012 | purified CAL PDZ, TMR-peptide fluorescence polarization, 1 h | 300,000 compounds, 0.92% hits | inhibition, % at 24.9 µM | Golgi-associated PDZ and coiled-coil motif-containing protein (Homo sapiens), Q9HD26;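 active = mean inhibition of at least 30% with at least half of replicates also reaching 30%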
CAL PDZ FP-2: CAL PDZ peptide-binding inhibitors, primary screen, biochemical, fluorescence polarization, Cer-tagged CAL PDZ, HTS | inhibition, % at 20 µM | 330,000 compounds, 0.02% hits | purified CAL PDZ, TMR-peptide fluorescence polarization, 1 h | Golgi-associated PDZ and coiled-coil motif-containing protein (Homo sapiens), Q9HD26;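 active = highest replicate inhibition of at least 40%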
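material = purified tagged CAL PDZ domain construct (CerCALP) | buffer or medium = sodium phosphate/NaCl buffer pH 7.4 with TCEP, IgG, Thesit | reagent = TMR-labelled reporter peptide T*-PRC34 bound in PDZ groove | incubation = 1 h room-temperature incubation prior to read | measured by = fluorescence polarization (mP) | evaluation = percent inhibition from loss of millipolarization | control set = unlabelled peptide and DMSO controls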
C-LANA FP: inhibitors of KSHV C-LANA binding to DNA, primary screen, biochemical, fluorescence polarization, FAM-LBS DNA, MBP-C-LANA, single point; Kaposi's sarcoma herpesvirus LANA C-terminal domain (residues 932-1162) DNA binding; inhibition, % at 9 µM; 340,000 compounds, 0.078% hits;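 active = highest replicate inhibition at or above 60% at 9 µM, even if other replicates fall short; inactive = all replicates below 60% inhibition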
APOBEC3A confirm: APOBEC3A deaminase inhibitors, retest, confirmation, selectivity assay for APOBEC3G inhibitor project, biochemical, single concentration, fluorescence readout; inhibition, % at 20 µM; shares compounds with A3A deaminase; AID 493151, 2011; recombinant A3A, ssDNA deaminase UDG fluorescence assay; 1,400 compounds, 63% hits;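 active = inhibition reaching a set limit, 80% of the first screen's cutoff, at 20 µM in any replicate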
UDG ctr A3A: E. coli UDG inhibitors, confirmation, counter-screen for APOBEC3A inhibitor project, biochemical, single concentration, fluorescence, FAM/TAMRA oligo. shares compounds with A3A deaminase. UDG counterscreen, FAM/TAMRA uracil oligo fluorescence. inhibition, % at 20 µM. 1,000 tested, under 10 active. AID 504714, 2011; call rule not given here
Hits are given with their value; . = inactive; / = no result given. The list is not random: actives were taken first. Their share in the collection is about 1.7%.

SMILES | Keap1 Nrf2 FP | A3A deaminase | APOBEC3G inh | CAL PDZ FP-1 | CAL PDZ FP-2 | C-LANA FP | APOBEC3A confirm | UDG ctr A3A
CCN(CC)c1ccc(/C=C/c2ccc3ccc(OC)cc3[n+]2CC)cc1 | . | 75.4 | . | . | . | . | 83.7 | .
C=CCNC(=S)NNC(=O)c1ccc(OCCC)cc1 | . | . | . | . | . | . | / | /
CCC(NC(=O)Cc1c(C)c2cc3c(cc2oc1=O)OC(C)(C)CC3)C(=O)O (centres undefined) | . | . | . | . | . | . | / | /
Cc1ccc(CNC(=O)CCCc2cn(C)c3ccccc23)cc1 | . | . | . | . | . | . | / | /
CN1CC[n+]2c(CN3C(=O)c4ccccc4C3=O)csc21 | . | 51 | . | / | . | . | 79 | .
CCOC(=O)c1c(NC(=O)c2ccc(N3C(=O)[C@@H]4[C@H](C3=O)[C@H]3C=C[C@@H]4C3)cc2)sc2c1CC(C)CC2 (some centres undefined) | . | 91 | . | . | . | . | . | .
Cc1[nH]n(-c2cccc(Cl)c2)c(=O)c1C=NCc1ccco1 | . | 44 | . | . | . | . | . | /
CC(C)n1c(SCC(=O)Nc2nncs2)nnc1-c1ccco1 | / | 66 | . | / | / | / | 53 | .
O=C(NC(Cc1ccccc1)c1nc2ccccc2[nH]1)C1CC(=O)N(c2ccc3c(c2)OCCO3)C1 (centres undefined) | . | 55 | . | . | . | . | . | /
Cn1cnc(C(=O)N2CCN(c3ccccc3)CC2)c1C(=O)N1CCN(c2ccccc2)CC1 | . | 58.8 | . | . | . | . | 67.2 | .
N#C/C(=C(/O)CO/N=C/c1ccccc1Cl)c1nc2ccccc2[nH]1 | . | . | . | . | . | . | / | /
O=C(Nc1ccc(-c2nc3ccccc3o2)c(O)c1)c1cc(-n2cnnc2)ccc1Cl | . | . | . | / | . | . | / | /
COc1cc2c(cc1OC)C[N+](C)(C)CC2 | . | 45 | . | . | . | . | 75 | .
CN(C)CCNC(=O)c1sc2nc(-c3ccccc3)cc(C(F)(F)F)c2c1N | . | . | . | . | . | . | / | /
O=C(c1cccc(S(=O)(=O)NCc2ccccc2)c1)N1CCCC(C(F)(F)F)C1 (centres undefined) | . | . | . | . | . | . | / | /
S=c1[nH]nc(-c2ccco2)n1/N=C/c1ccc(Cl)cc1 | . | / | / | . | . | . | / | /
COc1cc(/C=N/c2oc(C)c(C)c2C#N)cc(Br)c1O | . | . | . | . | . | . | / | /
COc1ccc(Cl)cc1NC(=O)COC(=O)c1cc(NS(=O)(=O)c2cccs2)ccc1O | . | . | . | . | . | . | / | /
O=C(NNc1ccccc1)c1ccccc1 | . | / | / | . | . | . | / | /
CCn1c(C)[n+](Cc2ccccc2)c2ccc(Cl)cc21 | . | 60 | . | . | . | . | 73 | .
O=C(CCCn1c(=S)[nH]c2ccccc2c1=O)NCCSCc1ccccc1 | . | . | . | . | . | . | / | /
CCN1C(=NCCOC)N[C@@H](c2cccc(C(F)(F)F)c2)C(C(=O)OC)=C1C | . | 44.9 | . | . | . | . | 80.4 | .
COc1ccccc1/C=C/C=N/n1c(-c2n[nH]c3c2CCC3)n[nH]c1=S | / | . | . | / | / | / | / | /
CCn1c(C)c2c([n+]1CC)CC(C)(C)CC2=O | . | 59 | . | . | . | . | 76 | .
COc1ccc2sc(C)[n+](C)c2c1 | . | . | . | . | . | . | / | /
SMILES | Keap1 Nrf2 FP | A3A deaminase | APOBEC3G inh | CAL PDZ FP-1 | CAL PDZ FP-2 | C-LANA FP | APOBEC3A confirm | UDG ctr A3A
COc1ccc2c(C=O)c[nH]c2c1 | . | . | . | . | . | . | / | /
CC1CCCN(c2nc(N(C)c3ccccc3)nc(N)c2[N+](=O)[O-])C1 (centres undefined) | . | . | . | . | . | . | / | /
COc1ccc(N2CC(C(=O)Nc3nnc(SCC(=O)NC(C)(C)C)s3)CC2=O)cc1 (centres undefined) | . | 48 | . | . | . | . | . | /
CC[n+]1c(/C=C/c2ccc(OC(C)=O)c(OC)c2)ccc2ccccc21 | . | 52.8 | . | . | . | . | 57.9 | /
CCCCn1c2c(c(=N)c3c1CCC3)CCC2 | . | 62.7 | . | . | . | . | 77.9 | .
Cc1ccc(S(=O)(=O)N2CCC(C(=O)Nc3ccc(N4CCOCC4)cc3)CC2)cc1C | . | 43 | . | . | . | . | . | /
C=CCn1c2[n+](c3ccccc3c1=O)CCCCC2 | . | 67.2 | . | . | . | . | 51.9 | .
Cc1cccc2cc(=O)[nH]c(C)c12 | . | 40 | . | . | . | . | . | /
CC[n+]1c(/C=C/c2ccc(OC)c(OC)c2)ccc2ccccc21 | . | 79.3 | . | . | . | . | 93.3 | .
CCn1nc(C)c(CNC(=O)CC2C(=O)NCCN2CC(C)(C)C)c1C (centres undefined) | . | . | . | . | . | . | / | /
CN1CCC(N(C)C(=O)c2ccc(Cl)c(S(=O)(=O)N3CCCCC3)c2)CC1 | . | . | . | . | . | . | / | /
Cc1nc(-c2ccc(S(=O)(=O)N3CCN(C4c5ccccc5-c5ccccc54)CC3)s2)cs1 | . | . | . | . | . | . | / | /
CC(C)[C@H](NC(=O)c1ccco1)C(=O)OCc1cc(=O)n2c(n1)sc1ccccc12 | . | 62.7 | . | . | . | . | 39.4 | .
Cc1cccc(N2CCN(C(=O)CCS(=O)(=O)c3ccc(Br)cc3)CC2C)c1 (centres undefined) | . | 45 | . | . | . | . | . | /
CCOC(=O)[C@H]1[C@H]2COc3ccc(C)cc3[C@@H]2N2C(=O)CN(CC3CCCO3)C(=O)[C@@]12C (some centres undefined) | . | . | . | . | . | . | / | /
COc1ccc(CNC(=O)c2cccc(S(=O)(=O)N3CCN(C)CC3)c2)cc1 | . | . | . | . | . | . | / | /
Cc1cc(N/N=C/c2ccc(O)cc2)nc(NS(=O)(=O)c2ccccc2)n1 | . | 48.7 | . | . | . | . | 39.0 | .
Cc1cccc2c(Cl)cc(=O)[nH]c12 | / | . | . | / | / | / | / | /
